From PMC4502975 (Angewandte Chemie (International Ed. in English), 2014)
“Also recorded” adds a separate entry of the source. Values belong to the molecule of their own block, whether it stands above or below them.

What was measured:
human AC [1] = biological target: T1, human AC (Homo sapiens, UniProt Q13510); assay: Acid ceramidase; assay type: biochemical; details: for IC50 [nM] ±S.E.M on human AC: means of at least three determinations
T1 sequence (Q13510 22-395): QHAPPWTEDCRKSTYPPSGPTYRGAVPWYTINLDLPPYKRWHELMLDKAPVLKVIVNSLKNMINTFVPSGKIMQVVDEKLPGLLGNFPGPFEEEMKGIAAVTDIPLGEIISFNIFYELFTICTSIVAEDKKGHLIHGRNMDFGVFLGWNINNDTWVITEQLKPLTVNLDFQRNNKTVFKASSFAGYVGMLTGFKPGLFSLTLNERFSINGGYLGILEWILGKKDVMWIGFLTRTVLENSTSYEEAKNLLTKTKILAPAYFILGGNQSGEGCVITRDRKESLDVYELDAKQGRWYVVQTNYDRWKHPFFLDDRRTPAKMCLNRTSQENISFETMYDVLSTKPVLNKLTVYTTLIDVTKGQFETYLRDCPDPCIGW

[2] = Chemical stability in [D6]DMSO; assay type: physicochemical
[3] = Buffer stability in AC assay buffer pH 4.5 by LC-MS; assay type: physicochemical
human AC [4] = biological target: T1, human AC; assay: Kinetic analysis of the AC reaction; assay type: biochemical; details: mean of two independent experiments
In short: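 Kinetic analysis of the fluorescence-based AC reaction run with vehicle (1% DMSO) or test compound at 20 or 50 nm, n=6 each. Vmax given in relative fluorescence units; KM derived for each condition. Values are the mean of two independent experiments.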

[5] = biological target: T2, purified recombinant human AC (Homo sapiens, UniProt Q13510); assay: LC-MS study of covalent adduct with AC; assay type: binding; details: 1:10 protein:compound, 1 h, 37 °C, pH 4.5
T2 sequence (Q13510 143-395 limits assumed): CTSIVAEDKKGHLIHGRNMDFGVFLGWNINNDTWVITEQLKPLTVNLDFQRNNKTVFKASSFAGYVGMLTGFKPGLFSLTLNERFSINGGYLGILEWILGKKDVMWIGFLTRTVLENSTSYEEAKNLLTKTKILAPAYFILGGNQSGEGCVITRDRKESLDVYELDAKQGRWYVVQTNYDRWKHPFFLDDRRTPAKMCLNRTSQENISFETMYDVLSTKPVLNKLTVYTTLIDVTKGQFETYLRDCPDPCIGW
T2 sequence (Q13510 22-142 limits assumed): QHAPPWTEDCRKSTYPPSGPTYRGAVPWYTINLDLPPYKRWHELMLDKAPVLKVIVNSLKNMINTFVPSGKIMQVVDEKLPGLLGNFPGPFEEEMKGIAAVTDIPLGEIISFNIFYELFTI

rat AC = details: read-out: IC50 for rat AC; cited from earlier work

SMILES: CN(CCCCc1ccccc1)C(=O)n1c(=O)oc2ccccc21 [9 c]
IC50 [nM] ±S.E.M on human AC (human AC [1]): no inhibitory activity; also recorded: no inhibition

SMILES: O=C(CCCCCc1ccccc1)n1c(=O)oc2ccccc21 [9 e]
IC50 [nM] ±S.E.M on human AC (human AC [1]): Loss of activity; also recorded: no inhibition

SMILES: O=C(OCCCCc1ccccc1)n1c(=O)oc2ccccc21 [9 d]
IC50 [nM] ±S.E.M on human AC (human AC [1]): no inhibitory activity; also recorded: no inhibition

SMILES: CCCCCCNC(=O)n1cc(F)c(=O)[nH]c1=O [carmofur, 5-fluoro-N-hexyl-2,4-dioxo-pyrimidine-1-carboxamide]
IC50 (rat AC): 29 nM

Second part, led by results:

IC50 [nM] ±S.E.M on human AC (human AC [1]): not stable | chemical stability in [D6]DMSO [2]: limited chemical stability
SMILES: O=c1oc2ccccc2n1C(=S)NCCCCc1ccccc1 [9 b]

inhibition of AC in vitro (human AC [1]; at 10 μM): did not inhibit
SMILES: O=c1[nH]c2ccc(-c3ccc(F)cc3)cc2o1 [compound 19]

potency relative to 9 a (human AC [1]; human AC): two-fold increase in potency | half-life at 10 µM [3]: 4.9 ± 0.5 h
SMILES: O=C(NCCCCc1ccccc1)n1c(=O)oc2cc(Br)ccc21 [16 a]

Vmax (human AC [4]; 9 a 20 nM): 7808 RFU | Vmax (human AC [4]; 9 a 50 nM): 3889 RFU | half-life at 10 µM [3]: 2.1 ± 0.05 h
SMILES: O=C(NCCCCc1ccccc1)n1c(=O)oc2ccccc21 [9 a, 2-oxo-N-(4-phenylbutyl)-1,3-benzoxazole-3-carboxamide]
covalent binding to AC (LC-MS, tryptic peptide CTSIVAEDK) [5]: covalently binds to the catalytic cysteine, Cys-143
